This passage reports IC50 and Activity results from ChEMBL document CHEMBL3112586, “Synthesis of neolignans as microtubule stabilisers” (Bioorg Med Chem, 2014).

In assay [1] the test system is MCF7. The assay can be described thus: Cytotoxicity against human MCF7 cells after 24 hrs by MTT assay. It counts as functional, cell-based. Particulars: MCF7, 24 h. An outline of the steps:
(§1)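 Cells in DMEM, 10% FBS, 37 °C, 5% CO2, plated and incubated 24 h; compounds diluted in phenol-red-free DMEM with 0.5% FBS, vehicle control; after exposure, MTT (5 mg/mL stock) added 3 h, formazan dissolved in DMSO, absorbance 570 nm; IC50 derived; podophyllotoxin and tamoxifen positive controls.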
In general terms: Formazan colour is commonly taken as a measure of viable cells.

The subject of assay [2] is MDA-MB-231. The assay can be described thus: Cytotoxicity against human MDA-MB-231 cells after 24 hrs by MTT assay. It counts as functional, cell-based. The following applies: MDA-MB-231, 24 h. Summed up:
as §1

Assay [3] deals with T1, Tubulin (Homo sapiens) (UniProt P68371+Q9H4B7+P0DPH7+P68366+Q13509+Q71U36+P04350+Q3ZCM7+P07437+P68363+Q9BQE3+Q6PEY2+Q13885+Q9BVA1+Q9BUF5). The assay can be described thus: Induction of tubulin polymerization (unknown origin) at 10 to 40 uM measured every min for 1 hr in presence of PDT. It counts as protein-complex assay. Summed up: (§2)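 Tubulin 3 mg/mL in 80 mM PIPES pH 6.9, 2 mM MgCl2, 0.5 mM EGTA, 1 mM GTP, 15% glycerol at 37 °C with test compounds at varied concentrations; turbidity at 340 nm read every min for 1 h; podophyllotoxin inhibitor and paclitaxel stabiliser references, DMSO negative control.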

The target of assay [4] is T1, Tubulin (Homo sapiens). The assay can be described thus: Induction of tubulin polymerization (unknown origin) at 10 to 40 uM measured every min for 1 hr. The class given is protein-complex assay. Summed up: as §2
Assay [5] has as its system MDA-MB-231. The assay can be described thus: Cytotoxicity against human MDA-MB-231 cells after 48 to 72 hrs by MTT assay. The class given is functional, cell-based. An outline of the steps:
as §1

Assay [6] deals with MCF7. The assay can be described thus: Cytotoxicity against human MCF7 cells after 48 to 72 hrs by MTT assay. The class given is functional, cell-based. An outline of the steps: as §1
In another assay the test system is HEK293. The assay can be described thus: Cytotoxicity against human HEK293 cells after 24 hrs by MTT assay. The class given is cell-based. The following applies: HEK293, 24 h. An outline of the steps:
as §1

In assay [7] the test system is MDA-MB-231. Briefly: Cytotoxicity against human MDA-MB-231 cells after 72 hrs by MTT assay. It counts as functional, cell-based. The following applies: MDA-MB-231, 72 h. An outline of the steps:
as §1

For assay [8], the system named is MDA-MB-231. Briefly: Cytotoxicity against human MDA-MB-231 cells after 48 hrs by MTT assay. The class given is functional, cell-based. The following applies: MDA-MB-231, 48 h. Summed up:
as §1

For assay [9], the system named is MCF7. Briefly: Cytotoxicity against human MCF7 cells after 72 hrs by MTT assay. Particulars: MCF7, 72 h. The class given is functional, cell-based. An outline of the steps:
as §1

Assay [10] relates to MCF7. The assay can be described thus: Cytotoxicity against human MCF7 cells after 48 hrs by MTT assay. The class given is functional, cell-based. Particulars: MCF7, 48 h. An outline of the steps:
as §1

The species named for a further assay is Homo sapiens. Briefly: Induction of microtubule stabilization (unknown origin) at 4 to 20 uM.
The subject of assay [11] is MCF7. The assay can be described thus: Induction of microtubule polymerization in human MCF7 cells assessed as actin-tubulin cytoskeleton stabilization at 10 uM by confocal microscopy. The class given is cell-based. An outline of the steps: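 MCF-7 cells treated, immunostained for actin and tubulin, and examined by confocal microscopy; paclitaxel-treated cells as positive control.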

Activity calls are given as the source filed them. No cut-off for these calls is given here.

As for `CCOC(=O)C(=C\c1cc(OC)c(OC(C)=O)c(OC)c1)/C(=C/c1cc(OC)c(OC(C)=O)c(OC)c1)C(=O)OCC`, the concentration for half-maximal inhibition (IC50) in the assay on MCF7 [1] and with MDA-MB-231 [2] was more than 100 µM throughout.

With `CCOC(=O)/C=C/c1cc(OC)c(O)c(OC)c1/C(=C/c1cc(OC)c(O)c(OC)c1)C(=O)OCC`, the IC50 (in general, the concentration that gives 50% inhibition) stood at 74 µM with MCF7 [1] and 92 µM in the assay on MDA-MB-231 [2].

As to `CCOC(=O)/C=C/c1ccc(O)c(/C(=C/c2ccc(OC(C)=O)cc2)C(=O)OCC)c1`, the result on Tubulin (Homo sapiens) [3] was inactive. The outcome on Tubulin (Homo sapiens) [4], in the assay on MDA-MB-231 [5], with MCF7 [6] and in the assay listed under Homo sapiens was Active. The half-maximal inhibitory concentration (IC50) with HEK293 was determined as 20 µM; with MCF7 [1], 66 µM; in the assay with MDA-MB-231 [2], 16 µM; in the assay with MDA-MB-231 [7] it was 210 nM; in the assay on MDA-MB-231 [8], 3.22 µM; in the assay on MCF7 [9], 820 nM. This compound gave an IC50 in the assay with MCF7 [10] of 9.65 µM.

On to `CC(=O)O[C@H]1C(=O)[C@@]2(C)[C@H]([C@H](OC(=O)c3ccccc3)[C@]3(O)C[C@H](OC(=O)[C@H](O)[C@@H](NC(=O)c4ccccc4)c4ccccc4)C(C)=C1C3(C)C)[C@]1(OC(C)=O)CO[C@@H]1C[C@@H]2O`, for which the outcome in the assay with MCF7 [11] and on Tubulin (Homo sapiens) [4] was Active. Further, the result at Tubulin (Homo sapiens) [3] was inactive.

For the compound `COc1cc([C@@H]2c3cc4c(cc3[C@H](O)[C@H]3COC(=O)[C@H]23)OCO4)cc(OC)c1OC` [PODOFILOX], the figures for the IC50 with HEK293, in the assay with MCF7 [1] and in the assay on MDA-MB-231 [2] were 50 µM, 65 µM and 35.7 µM, respectively.

As for `CCOC(=O)C(=C\c1cc(OC)c(OC)c(OC)c1)/C(=C/c1cc(OC)c(OC)c(OC)c1)C(=O)OCC`, the half-maximal inhibitory concentration (IC50) in the assay on MCF7 [1] is 100 µM; with MDA-MB-231 [2], more than 100 µM.

`CCOC(=O)/C=C/c1cc(OC)c(OC)c(/C(=C/c2ccc(OC)c(OC)c2)C(=O)OCC)c1`: the half-maximal inhibitory concentration (IC50) with MCF7 [1] and in the assay on MDA-MB-231 [2] was more than 100 µM each time.

For the compound `COc1ccc(/C=C(\COC(C)=O)c2cc(/C=C/COC(C)=O)cc(OC)c2OC)cc1OC`, the half-inhibitory concentration (IC50) in the assay on MCF7 [1] and in the assay on MDA-MB-231 [2] was more than 100 µM each time.

Consider `COc1ccc(/C=C(\C(=O)O)c2cc(/C=C/C(=O)O)cc(OC)c2OC)cc1OC`, for which the IC50 in the assay with MDA-MB-231 [2] came out at 85 µM. That is a double-digit micromolar value.

In the case of `CCOC(=O)/C=C/c1cc(OC)c(O)c(/C(=C/c2ccc(OC(C)=O)c(OC)c2)C(=O)OCC)c1`, the IC50 with MCF7 [1] and in the assay with MDA-MB-231 [2] was more than 100 µM in each case.

In the assay on HEK293, `CC/C(=C(\c1ccccc1)c1ccc(OCCN(C)C)cc1)c1ccccc1` [TAMOXIFEN] showed a 50% inhibitory concentration (IC50) of 26 µM.

Take `COc1ccc(/C=C(\CO)c2cc(/C=C/CO)cc(OC)c2OC)cc1OC`: the concentration for half-maximal inhibition (IC50) with MCF7 [1] and in the assay on MDA-MB-231 [2] was more than 100 µM each time.

`COc1ccc(/C=C(\C(N)=O)c2cc(/C=C/C(N)=O)cc(OC)c2OC)cc1OC`: the IC50 in the assay with MCF7 [1] is 100 µM; in the assay with MDA-MB-231 [2], 32 µM.

Regarding `CCOC(=O)/C=C/c1ccc(OC)c(/C(=C/c2ccc(OC)cc2)C(=O)OCC)c1`, the IC50 in the assay with MCF7 [1] and with MDA-MB-231 [2] was more than 100 µM throughout.

Turning to `COc1cc(/C=C(\C(N)=O)c2cc(/C=C/C(N)=O)cc(OC)c2O)ccc1O`, the IC50 is 100 µM in the assay with MCF7 [1] and 80 µM in the assay on MDA-MB-231 [2].

Consider `CCOC(=O)C(=C\c1cc(OC)c(O)c(OC)c1)/C(=C/c1cc(OC)c(O)c(OC)c1)C(=O)OCC`, for which the IC50 with MCF7 [1] was more than 100 µM; in the assay with MDA-MB-231 [2], 82 µM.

Take `CCOC(=O)/C=C/c1cc(OC)c(O)c(/C(=C/c2ccc(O)c(OC)c2)C(=O)OCC)c1`: the IC50 in the assay on MCF7 [1] and with MDA-MB-231 [2] was more than 100 µM each time.
